Data reported in the array DNA melting data of Ke et al. (doi:10.1101/2024.01.08.574731).

Legend:
[1] = melting temperature; fluorescence melt of hairpins on a sequencing array, two-state fit, raised by 9.35 °C to match UV melts; conditions: sodium 0.088 M
In short: (§1)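 With Cy3 and quencher oligos annealed, library hairpins on a sequenced MiSeq flow cell were imaged for Cy3 fluorescence in 50 mM Na-HEPES pH 8.0, 25 mM NaCl, in 2.5 °C steps up to 60 °C. Melting temperature and folding enthalpy were derived from bootstrapped two-state fits of signals normalised to pre-quench Cy3 and to control constructs. Four replicates were combined by inverse variance, with fitted temperatures raised by 9.35 °C to match UV melts.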

[2] = folding enthalpy; higher = less favourable; fluorescence melt of hairpins on a sequencing array, two-state fit; conditions: sodium 0.088 M
In short: as §1

GGTAGCGAAAGCTACACC ((((((....)))..)))
Tm [1]: 50.5 °C
folding enthalpy [2]: -9.32 kcal/mol

GGTAGCGAAAGCTCAACC ((((((....)))..)))
Tm [1]: 34.9 °C
folding enthalpy [2]: -13.7 kcal/mol

GGTAGCGAAAGCTCTACC ((((((....)))..)))
Tm [1]: 38.1 °C
folding enthalpy [2]: -16.4 kcal/mol

GGTAGCGAAAGCTGACC ((((((....))).)))
Tm [1]: 49.7 °C
folding enthalpy [2]: -17.2 kcal/mol

GGTAGCGGAAACGTTGCC ((.(.((....)).).))
Tm [1]: 39.3 °C
folding enthalpy [2]: -25.2 kcal/mol

GGTAGGCGAAAGCCAACC (((.(((....))).)))
Tm [1]: 57.6 °C
folding enthalpy [2]: -28.1 kcal/mol

GGTAGGCGAAAGCCACC (((.(((....))))))
Tm [1]: 58.2 °C
folding enthalpy [2]: -16 kcal/mol

GGTAGGGGAAACCCTACC (((((((....)))))))
Tm [1]: 64.6 °C
folding enthalpy [2]: -44.1 kcal/mol

GGTAGTCCGAAAGGAACC (((..(((....))))))
Tm [1]: 27.1 °C
folding enthalpy [2]: -12.4 kcal/mol

GGTAGTGGAAACACTGCC ((.((((....)))).))
Tm [1]: 53 °C
folding enthalpy [2]: -38.9 kcal/mol

GGTATAACGAAAGTTACC (((..(((....))))))
Tm [1]: 37.8 °C
folding enthalpy [2]: -13.7 kcal/mol

GGTATACGAAAGTAGACC (((.(((....))).)))
Tm [1]: 52.1 °C
folding enthalpy [2]: -50.9 kcal/mol

GGTATAGGAAACCATACC (((((.(....).)))))
Tm [1]: 36.7 °C
folding enthalpy [2]: -23.1 kcal/mol

GGTATCGAAAGATAACC ((((((....))).)))
Tm [1]: 40.8 °C
folding enthalpy [2]: -21.5 kcal/mol

GGTATCGAAAGATACACC ((((((....)))..)))
Tm [1]: 42.9 °C
folding enthalpy [2]: -11.8 kcal/mol

GGTATCGAAAGATACC ((((((....))))))
Tm [1]: 62.1 °C
folding enthalpy [2]: -43.2 kcal/mol

GGTATCGGAAACGATACC (((((((....)))))))
Tm [1]: 64 °C
folding enthalpy [2]: -48.7 kcal/mol

GGTATCGGAAACGATGCC ((.((((....)))).))
Tm [1]: 54.6 °C
folding enthalpy [2]: -37.9 kcal/mol

GGTATCGGAAACGGTACC ((((.((....)).))))
Tm [1]: 51.6 °C
folding enthalpy [2]: -40.6 kcal/mol

GGTATGACGAAAGTCACC (((..(((....))))))
Tm [1]: 33.6 °C
folding enthalpy [2]: -11.8 kcal/mol

GGTATGCCGAAAGGCACC (((..(((....))))))
Tm [1]: 34.1 °C
folding enthalpy [2]: -9.19 kcal/mol

GGTATGCGAAAGCACACC (((.(((....))).)))
Tm [1]: 49.7 °C
folding enthalpy [2]: -27.7 kcal/mol

GGTATGCGAAAGCAGACC (((.(((....))).)))
Tm [1]: 65.1 °C
folding enthalpy [2]: -35.3 kcal/mol

GGTATTCGAAAGAACACC (((.(((....))).)))
Tm [1]: 39.3 °C
folding enthalpy [2]: -29.4 kcal/mol

GGTATTGGAAACGATACC (((((.(....).)))))
Tm [1]: 44.4 °C
folding enthalpy [2]: -33.4 kcal/mol

GGTCAACGAAAGTTAACC (((.(((....))).)))
Tm [1]: 39.3 °C
folding enthalpy [2]: -25 kcal/mol

GGTCAAGGAAACTTGGCC ((.((((....)))).))
Tm [1]: 52.8 °C
folding enthalpy [2]: -38.1 kcal/mol

GGTCACACGAAAGTGACC (((..(((....))))))
Tm [1]: 58.2 °C
folding enthalpy [2]: -35.5 kcal/mol

GGTCACCGAAAGGTTACC (((.(((....))).)))
Tm [1]: 50.1 °C
folding enthalpy [2]: -27.2 kcal/mol

GGTCACGAAAGTGCACC ((((((....))).)))
Tm [1]: 52.5 °C
folding enthalpy [2]: -28.3 kcal/mol

GGTCACGGAAACATGACC (((((.(....).)))))
Tm [1]: 44.4 °C
folding enthalpy [2]: -28.4 kcal/mol

GGTCAGCGAAAGCTACC (((.(((....))))))
Tm [1]: 47.5 °C
folding enthalpy [2]: -16.7 kcal/mol

GGTCAGGGAAACCTGGCC ((.((((....)))).))
Tm [1]: 57.5 °C
folding enthalpy [2]: -42.2 kcal/mol

GGTCAGGGAAACCTGGTC (..((((....))))..)
Tm [1]: 35.7 °C
folding enthalpy [2]: -15.9 kcal/mol

GGTCATCGAAAGATCACC (((.(((....))).)))
Tm [1]: 35.7 °C
folding enthalpy [2]: -30.2 kcal/mol

GGTCATGGAAACGTGACC (((((.(....).)))))
Tm [1]: 53.6 °C
folding enthalpy [2]: -52.9 kcal/mol

GGTCCACCGAAAGGTACC (((..(((....))))))
Tm [1]: 29.2 °C
folding enthalpy [2]: -11.9 kcal/mol
